ChEMBL document CHEMBL1240360, “TMC278, a next-generation nonnucleoside reverse transcriptase inhibitor (NNRTI), active against wild-type and NNRTI-resistant HIV-1” (Antimicrob Agents Chemother, 2010)

Experiments:
MT4 = test: Cytotoxicity against human MT4 cells by cell based assay
How it was run: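 Cytotoxicity in MT4 cells from cell-based assays gave a 50% cytotoxic concentration, reported as a median with first- to third-quartile values over the stated number of experiments.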

[1] = system: Human immunodeficiency virus 2; test: Antiviral activity against Human immunodeficiency virus 2 ROD infected in human MT4 cells assessed as reduction in virus induced cytopathicity; type: functional, organism-based; conditions: Human immunodeficiency virus 2, ISOLATE ROD
How it was run: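 MT4 cells (1.5 × 10^5/ml) infected with HIV (MOI 0.01) were added to serial compound dilutions and incubated 5 days at 37°C in 5% CO2. Protection from virus-induced cell death was read by MTT tetrazolium colorimetry, giving an EC50 in micromolar.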

O=C1Nc2ccc(Cl)cc2[C@@](C#CC2CC2)(C(F)(F)F)O1 [EFAVIRENZ]
Activity (MT4): 40.02 µM | EC50 [1]: 24.8 µM
